Measured values published in PubChem BioAssay.
Calls of active or inactive are those of the source.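 How the source made its calls, unless noted: active means Her2 level under about 52% in both replicate screens, with viability over 70% of control (limit read from the data); inconclusive means Her2 under the limit in one screen only, or viability under 70%; inactive means Her2 level above the set limit.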

Assays:
[1] = Her2 expression decrease, cell viability multiplex – SKBR3 breast tumor cells, AlphaScreen, ATP viability, primary screen (AID 461); settings: SKBR3 Her2 protein level, 18-24 h, measured here: SKBR3 viability, ATP luminescence, at 10 µM;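 on Her2 level: lower value means less Her2 protein in the cells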;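 on viability: percent of carrier control wells set as 100% viability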
[2] = molecular target: Receptor tyrosine-protein kinase erbB-2 (Homo sapiens) (UniProt P04626); experiment: as above; settings: 18-24 h, at 10 µM, stronger effect = lower value
[3] = reduced viability of SK-BR-3 breast cancer cells – cell-based, 24 h, human, pilot screen (AID 572;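 active means viability at or below 10% of carrier control in both of two separate runs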;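 further: compound exposure lasted between 18 and 24 h rather than exactly 24 h; 100% = carrier-treated control wells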); settings: SK-BR-3 viability, CellTiter-Glo luminescence, at 10 µM, stronger effect = lower value
[4] = HUVEC growth inhibition – cell-based, human, primary screen (AID 575;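 active means viability at or below 30% in both replicate assays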;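 further: 100% = median of untreated cell wells with 0.1% DMSO on each plate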); settings: HUVEC proliferation, CellTiter-Glo luminescence, 72 h; at 10 µM; stronger effect = lower value
Procedure, shortened: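 Test system: HUVEC primary cells. Quantity: 1250 endothelial cells in each well. Dosing: single-point 10 µM, DMSO 0.1% final. Incubation: 72 h treatment at 37 °C. Measured by: CTG luminescence. Control set: DMSO cell controls and MePR drug controls. Plate: collagen-coated 384-well format.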

[5] = H69AR cell proliferation blockers – human, duplicate replicates, primary screen (AID 580;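 active means viability at or under a set limit in both replicates, limit being median viability minus 3 SD, cut at about 48% in these data, passing the limit was not always enough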;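 further: 100% = mean luminescence of untreated wells and 0% = no signal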); settings: H69AR lung tumor cells viability, ATP luminescence, 72 h; at 10 µM; stronger effect = lower value
[6] = MRP1 drug-resistance reversers in H69AR cells – cell-based, doxorubicin co-treatment, pilot screen (AID 601;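 active means viability loss from added drug above about 55%, and viability with drug at most 40%, in both replicates, limit read from the data, passing the limit was not always enough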); settings: CellTiter-Glo, 72 h, at 10 µM; for differential viability (reversal): stronger effect = higher value
[7] = yeast transport mutant growth inhibition pilot in 384-well plates, post-Golgi transport modulator project (AID 636; in the data active means inhibition above about 31%); settings: absorbance 615 nm, about 18 h, stronger effect = higher value
[8] = growth suppression of yeast trafficking mutant, preliminary HTS, modulators of trafficking downstream of Golgi apparatus project, 1536-format plate, OD 615 nm (AID 637; in the data active means inhibition above about 30%); settings: yeast transport mutant growth, absorbance 615 nm, 18 h; stronger effect = higher value
[9] = H69AR cells + 2 uM doxorubicin, measured here: viability with 2 uM doxorubicin, stronger effect = lower value
[10] = H69AR cells, compound alone cytotoxicity

Receptor tyrosine-protein kinase erbB-2 (Homo sapiens), sequence (P04626 whole entry, looked up): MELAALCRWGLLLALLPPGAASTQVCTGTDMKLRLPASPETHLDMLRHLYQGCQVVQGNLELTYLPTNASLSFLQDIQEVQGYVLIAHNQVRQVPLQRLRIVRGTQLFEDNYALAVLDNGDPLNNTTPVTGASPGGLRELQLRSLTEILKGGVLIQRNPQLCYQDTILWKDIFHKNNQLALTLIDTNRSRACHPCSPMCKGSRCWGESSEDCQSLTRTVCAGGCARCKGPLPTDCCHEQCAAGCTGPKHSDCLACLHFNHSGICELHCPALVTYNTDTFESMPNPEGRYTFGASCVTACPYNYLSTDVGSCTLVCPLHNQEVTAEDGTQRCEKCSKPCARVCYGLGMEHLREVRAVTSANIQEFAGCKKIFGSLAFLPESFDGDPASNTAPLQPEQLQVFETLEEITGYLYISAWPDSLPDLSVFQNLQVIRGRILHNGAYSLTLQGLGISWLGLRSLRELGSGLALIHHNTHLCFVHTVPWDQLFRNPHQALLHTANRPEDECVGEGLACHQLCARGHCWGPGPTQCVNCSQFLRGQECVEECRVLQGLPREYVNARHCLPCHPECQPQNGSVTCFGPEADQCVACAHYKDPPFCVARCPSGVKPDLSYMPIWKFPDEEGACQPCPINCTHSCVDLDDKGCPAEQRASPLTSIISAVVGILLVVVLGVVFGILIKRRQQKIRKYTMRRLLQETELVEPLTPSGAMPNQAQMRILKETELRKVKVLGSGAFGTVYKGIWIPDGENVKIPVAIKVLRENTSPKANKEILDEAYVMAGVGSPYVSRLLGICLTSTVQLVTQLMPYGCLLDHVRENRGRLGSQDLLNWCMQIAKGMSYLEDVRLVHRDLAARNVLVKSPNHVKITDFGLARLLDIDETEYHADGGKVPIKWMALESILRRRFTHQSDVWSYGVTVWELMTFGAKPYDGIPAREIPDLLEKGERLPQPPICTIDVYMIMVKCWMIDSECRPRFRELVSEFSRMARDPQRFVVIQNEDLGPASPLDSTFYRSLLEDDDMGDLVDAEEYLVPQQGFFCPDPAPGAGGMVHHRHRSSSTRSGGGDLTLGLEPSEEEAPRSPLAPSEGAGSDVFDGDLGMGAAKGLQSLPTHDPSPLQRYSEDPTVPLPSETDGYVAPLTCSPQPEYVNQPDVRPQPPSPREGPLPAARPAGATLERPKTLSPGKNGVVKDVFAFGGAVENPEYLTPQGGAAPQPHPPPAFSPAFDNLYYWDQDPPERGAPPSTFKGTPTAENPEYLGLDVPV

Row | SMILES | viability [1] [%] | Her2 level [2] | viability [3] | viability [4] | viability [5] | differential viability (reversal) ([6]; H69AR cells + 2 uM doxorubicin) | viability [6, 9] [%] | viability [6, 10] [%] | inhibition [7] | inhibition [8]
1 | COC(=O)c1cccc(NC(=O)CSc2nnc(COc3ccc(C#N)cc3)n2-c2ccccc2)c1 | 92 | 112% (inactive) | 92% (inactive) | 105% (inactive) | 87.8% (inactive) | -1.66% (inactive) | 89.4 | 87.8 | 3.38% (inactive) | -3.02% (inactive)
2 | COc1ccc(C2=Nn3c(nnc3-c3cccnc3)SC2)cc1 | 83.5 | 93.5% (inactive) | 83.5% (inactive) | 97.1% (inactive) | 64.7% (inactive) | -16.5% (inactive) | 81.2 | 64.7 | -6.32% (inactive) | 0.48% (inactive)
3 | CC(C)C(=O)Nc1ccc2c(c1)nc1n2CCSC1 | 104 | 95% (inactive) | 104% (inactive) | 111% (inactive) | 95.4% (inactive) | 10.4% (inactive) | 85 | 95.4 | -0.78% (inactive) | -6.83% (inactive)
4 | Cc1occc1-c1nnc(SCC(=O)c2ccc(F)cc2)n1Cc1ccco1 | 77.5 | 82% (inactive) | 77.5% (inactive) | 84.1% (inactive) | 85.3% (inactive) | 3.13% (inactive) | 82.2 | 85.3 | -1.33% (inactive) | -0.16% (inactive)
5 | COc1ccc(CCNC(=O)C2CCN(Cc3nc(-c4cccc(Cl)c4)oc3C)CC2)cc1OC | 83.5 | 81.5% (inactive) | 83.5% (inactive) | 47.9% (inactive) | 73.4% (inactive) | -27.2% (inactive) | 101 | 73.4 | -5.13% (inactive) | -1.45% (inactive)
6 | CCOC(=O)C(NC(=O)C1CCCN1C(=O)OCc1ccccc1)C(=O)OCC (stereo not given) | 104 | 94.5% (inactive) | 104% (inactive) | 98.2% (inactive) | 99.8% (inactive) | 3.49% (inactive) | 96.3 | 99.8 | -1.58% (inactive) | -1.77% (inactive)
7 | COc1ccccc1OCc1ccc(C(=O)OCC2CCCO2)o1 (stereo not given) | 97.5 | 112% (inactive) | 97.5% (inactive) | 106% (inactive) | 100% (inactive) | 0.33% (inactive) | 99.8 | 100 | -5.39% (inactive) | -3.27% (inactive)
8 | CCOc1cc(C(=O)N2CCN(c3ccccc3)CC2)cc(OCC)c1OCC | 98.5 | 97% (inactive) | 98.5% (inactive) | 90.1% (inactive) | 97.2% (inactive) | 3.12% (inactive) | 94 | 97.2 | -4.93% (inactive) | -5.32% (inactive)
9 | Cc1csc(NC(=O)CCCSc2nc3ccccc3s2)n1 | 100 | 71% (inactive) | 100% (inactive) | 62.9% (inactive) | 96% (inactive) | 0.115% (inactive) | 95.9 | 96 | -5.87% (inactive) | 5.57% (inactive)
10 | CC(C)c1ccc(S(=O)(=O)N2CCN(C(=O)c3cccc(F)c3)CC2)cc1 | 106 | 104% (inactive) | 106% (inactive) | 92% (inactive) | 88.3% (inactive) | -8.65% (inactive) | 96.9 | 88.3 | -5.73% (inactive) | 3.28% (inactive)
11 | Cc1ccc(-n2ncc3c(Nc4c(C)n(C)n(-c5ccccc5)c4=O)ncnc32)c(C)c1 | 99 | 94.5% (inactive) | 99% (inactive) | 96.2% (inactive) | 92.3% (inactive) | 9.15% (inactive) | 83.2 | 92.3 | -4.8% (inactive) | 1.45% (inactive)
12 | CC1(c2ccc(Cl)cc2)NC(=O)N(CC(=O)NC(=O)NCc2ccco2)C1=O (stereo not given) | 96 | 80.5% (inactive) | 96% (inactive) | 61.5% (inactive) | 107% (inactive) | 26.4% (inactive) | 81 | 107 | -3.82% (inactive) | -0.33% (inactive)
13 | COCCOC(=O)c1[nH]c2c(c1C)C(=O)CC(c1ccc(N(C)C)cc1)C2 (stereo not given) | 111 | 116% (inactive) | 111% (inactive) | 91.1% (inactive) | 83.5% (inactive) | -20.9% (inactive) | 104 | 83.5 | -6.16% (inactive) | -5.87% (inactive)
14 | COc1ccc(NC(=O)CCCN2C(=O)C3C4C=CC(C4)C3C2=O)c(OC)c1 (stereo not given) | 110 | 94% (inactive) | 110% (inactive) | 82% (inactive) | 102% (inactive) | 5.03% (inactive) | 97.1 | 102 | -5% (inactive) | -5.09% (inactive)
15 | c1ccc(-c2cc3c(nn2)CCc2nonc2-3)cc1 | 98.5 | 102% (inactive) | 98.5% (inactive) | 117% (inactive) | 97.8% (inactive) | -9.73% (inactive) | 108 | 97.8 | 0% (inactive) | 4.26% (inactive)
16 | CC1=CCC2C(=O)N(c3nc(C)cc(C)n3)C(=O)C2C1 (stereo not given) | 110 | 80% (inactive) | 110% (inactive) | 101% (inactive) | 91.1% (inactive) | -3.95% (inactive) | 95 | 91.1 | -6.71% (inactive) | 0.48% (inactive)
17 | Cc1nc(SCC#N)c2c(C)c(C)sc2n1 | 128 | 107% (inactive) | 128% (inactive) | 98.6% (inactive) | 98.4% (inactive) | 9.83% (inactive) | 88.6 | 98.4 | -5.33% (inactive) | -0.65% (inactive)
18 | CCC(=O)Nc1ccc(NC(=O)c2cccc(OC)c2)nc1 | 94 | 92.5% (inactive) | 94% (inactive) | 101% (inactive) | 97.8% (inactive) | 7.67% (inactive) | 90.2 | 97.8 | 0.14% (inactive) | -6.56% (inactive)
19 | CCc1ccc(NS(=O)(=O)c2cccs2)cc1 | 97.5 | 102% (inactive) | 97.5% (inactive) | 101% (inactive) | 96% (inactive) | 2% (inactive) | 94 | 96 | -2.24% (inactive) | 1.48% (inactive)
20 | COc1ccc(CCNC(=O)CC2COc3ccccc3O2)cc1OC (stereo not given) | 102 | 93% (inactive) | 102% (inactive) | 100% (inactive) | 85.4% (inactive) | 4.62% (inactive) | 80.8 | 85.4 | -4.67% (inactive) | 8.36% (inactive)
21 | COC(=O)C1CCN(C(=O)NC(C)(C)C)CC1 | 110 | 83% (inactive) | 110% (inactive) | 104% (inactive) | 105% (inactive) | 17.2% (inactive) | 87.3 | 105 | -5.27% (inactive) | 8.73% (inactive)
22 | CCc1cc2c(CN3CCN(CCO)CC3)cc(=O)oc2cc1O | 106 | 97% (inactive) | 106% (inactive) | 90.4% (inactive) | 92.6% (inactive) | 0.895% (inactive) | 91.7 | 92.6 | -2.53% (inactive) | 1.61% (inactive)
23 | CCCOC(=O)c1[nH]c2c(c1C)C(=O)CC(c1ccc(OC)c(OC)c1)C2 (stereo not given) | 99 | 151% (inactive) | 99% (inactive) | 84.7% (inactive) | 96% (inactive) | 0.765% (inactive) | 95.3 | 96 | 2.63% (inactive) | -11.2% (inactive)
24 | O=C1NC(c2ccco2)Nc2ccccc21 (stereo not given) | 82.5 | 85.5% (inactive) | 82.5% (inactive) | 107% (inactive) | 97.8% (inactive) | 7.01% (inactive) | 90.8 | 97.8 | 0.55% (inactive) | -6.98% (inactive)
25 | CCSc1nnc(NC(=O)c2ccc(C)o2)s1 | 96.5 | 98.5% (inactive) | 96.5% (inactive) | 105% (inactive) | 116% (inactive) | 18.2% (inactive) | 97.4 | 116 | -4.13% (inactive) | -5.32% (inactive)
26 | CCOc1ncccc1C(=O)OCC(=O)Nc1ncc(C(F)(F)F)cc1Cl | 99.5 | 95% (inactive) | 99.5% (inactive) | 97.2% (inactive) | 93.8% (inactive) | -0.51% (inactive) | 94.3 | 93.8 | -1.58% (inactive) | 7.9% (inactive)
27 | O=C(Nc1ccc(Cl)cc1)C1CC=CCC1C(=O)OCC(F)(F)C(F)F (stereo not given) | 93 | 92.5% (inactive) | 93% (inactive) | 103% (inactive) | 94.6% (inactive) | 7.29% (inactive) | 87.3 | 94.6 | -6.89% (inactive) | -3% (inactive)
28 | Cc1cccc(-c2cc3nc4c(c(N5CCC6(CC5)OCCO6)n3n2)CCCC4)c1 | 80.5 | 100% (inactive) | 80.5% (inactive) | 77.8% (inactive) | 83.9% (inactive) | -9.12% (inactive) | 93 | 83.9 | -2.13% (inactive) | 9.37% (inactive)
